How the values were obtained:
[1] = biological target: Imidazoline I2 binding sites (Oryctolagus cuniculus); test: Displacement of [3H]idazoxan from imidazoline receptor I-2 binding sites in rabbit kidney membrane
[2] = biological target: T1, Adrenergic receptor alpha-2 (Rattus norvegicus) (UniProt P22086+P19328+P22909); test: pKb value using clonidine as agonist for Alpha-2 adrenergic receptor; format: functional
How it was run: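 Prostatic rat vas deferens held under 0.1 Hz electrical stimulation, with prazosin, propranolol (1 µM) and cocaine (10 µM) present. Compounds lacking agonist activity were tested against clonidine. Dose ratios were taken at clonidine ED50 at one antagonist concentration, tested six times. Dissociation constant by the van Rossum method.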

[3] = biological target: T2, Adrenergic receptor alpha-2 (Rattus norvegicus, UniProt P22086+P19328+P22909); test: Displacement of [3H]clonidine from Alpha-2 adrenergic receptor of rat cortex membrane
T2 sequence (P22086 whole entry): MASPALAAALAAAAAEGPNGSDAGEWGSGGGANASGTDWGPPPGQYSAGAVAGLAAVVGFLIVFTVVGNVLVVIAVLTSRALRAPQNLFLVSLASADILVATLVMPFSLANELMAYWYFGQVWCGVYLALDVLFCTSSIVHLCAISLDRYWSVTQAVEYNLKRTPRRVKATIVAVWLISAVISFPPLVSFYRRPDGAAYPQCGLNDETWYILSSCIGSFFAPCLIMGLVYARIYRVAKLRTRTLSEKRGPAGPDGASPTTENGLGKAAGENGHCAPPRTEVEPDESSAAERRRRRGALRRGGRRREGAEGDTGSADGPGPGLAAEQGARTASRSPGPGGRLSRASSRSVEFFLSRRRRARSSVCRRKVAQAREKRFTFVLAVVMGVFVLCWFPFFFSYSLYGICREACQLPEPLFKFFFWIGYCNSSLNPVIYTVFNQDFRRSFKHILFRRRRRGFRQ
T2 sequence (P19328 whole entry): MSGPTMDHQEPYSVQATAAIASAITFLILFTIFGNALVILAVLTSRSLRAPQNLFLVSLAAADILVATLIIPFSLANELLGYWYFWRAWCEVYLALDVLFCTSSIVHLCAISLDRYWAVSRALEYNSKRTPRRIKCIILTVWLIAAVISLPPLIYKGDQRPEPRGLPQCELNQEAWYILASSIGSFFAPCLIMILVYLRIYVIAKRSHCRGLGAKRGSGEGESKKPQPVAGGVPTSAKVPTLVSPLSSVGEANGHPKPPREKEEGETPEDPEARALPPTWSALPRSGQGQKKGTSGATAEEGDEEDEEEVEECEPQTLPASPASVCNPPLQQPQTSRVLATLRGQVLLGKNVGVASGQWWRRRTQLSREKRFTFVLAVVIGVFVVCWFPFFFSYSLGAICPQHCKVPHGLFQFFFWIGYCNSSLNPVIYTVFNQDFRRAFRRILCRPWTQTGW
T2 sequence (P22909 whole entry): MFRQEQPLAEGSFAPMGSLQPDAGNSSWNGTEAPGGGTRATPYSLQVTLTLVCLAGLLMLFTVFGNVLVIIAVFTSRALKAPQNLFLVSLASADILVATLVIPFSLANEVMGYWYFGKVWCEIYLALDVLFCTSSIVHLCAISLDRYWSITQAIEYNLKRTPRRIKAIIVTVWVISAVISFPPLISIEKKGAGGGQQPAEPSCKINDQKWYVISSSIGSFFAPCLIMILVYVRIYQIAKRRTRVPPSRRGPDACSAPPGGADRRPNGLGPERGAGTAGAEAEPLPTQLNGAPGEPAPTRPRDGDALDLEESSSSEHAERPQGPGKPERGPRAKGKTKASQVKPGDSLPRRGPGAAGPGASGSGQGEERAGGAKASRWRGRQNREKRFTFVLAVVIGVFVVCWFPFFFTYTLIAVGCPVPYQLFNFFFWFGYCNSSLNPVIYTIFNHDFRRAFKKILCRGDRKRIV
How it was run: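 Rat cerebral cortex membranes (200 µg protein) in 50 mM Tris-HCl pH 7.4, 5 nM [3H]clonidine, 10–12 competitor concentrations, 45 min at 25 °C; GF/B filtration, scintillation counting. Nonspecific binding with 10 µM phentolamine. Triplicate points; IC50 by nonlinear regression, Ki by Cheng–Prusoff, curves repeated at least three times, pKi ± SEM.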

[4] = Relative binding affinity for Alpha-2 adrenergic receptor and I2 imidazoline binding site (Antilog of the difference between pKi)
How it was run: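 Ratio from two radioligand assays. α2: rat cortex membranes with 5 nM [3H]clonidine, nonspecific binding with 10 µM phentolamine. I2: rabbit kidney membranes with 5 nM [3H]idazoxan, adrenoreceptors masked by 10 µM norepinephrine, nonspecific binding with 10 µM cirazoline. Both assays 45 min at 25 °C, Ki by Cheng–Prusoff.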

[5] = biological target: T3, Adrenergic receptor alpha-1 (Rattus norvegicus) (UniProt P15823+P23944+P43140); test: Inhibition of Alpha-1 adrenergic receptor twitch response in rat vas deferens in presence of cirazoline, pD2 is -log ED50; format: tissue-based
[6] = biological target: T1, Adrenergic receptor alpha-2 (Rattus norvegicus); test: pD2 is -log ED50 required to produce 50% inhibition of the twitch response in rat vas deferens (intrinsic activity in presence of clonidine) for Alpha-2 adrenergic receptor; format: tissue-based
How it was run: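 Prostatic portion (12 mm) of male albino rat (125–150 g) vas deferens, 37 °C, O2/CO2 95%/5%, 1 g loading tension. Physiological salt solution had 0.54 mM MgCl2, prazosin ([…]), propranolol (1 µM) and cocaine (10 µM). Field stimulation was 0.1 Hz, 3 ms, 10–15 V, recorded isometrically.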

[7] = biological target: T1, Adrenergic receptor alpha-2 (Rattus norvegicus); test: Antilog of the difference between pD2 of Alpha-2 adrenergic receptor and pD2 of Alpha-1 adrenergic receptor
[8] = biological target: T1, Adrenergic receptor alpha-2 (Rattus norvegicus); test: pD2 is -log ED50 required to produce 50% inhibition of the twitch response in rat vas deferens (intrinsic activity in presence of cirazoline) for Alpha-2 adrenergic receptor; format: tissue-based; conditions: in the assay text read “clonidine” for “cirazoline”
How it was run: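 Prostatic portion (12 mm) of male rat vas deferens (125–150 g) at 37 °C under 95% O2/5% CO2, 1 g load. Bath contains 0.54 mM MgCl2, prazosin, 1 µM propranolol and 10 µM cocaine.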

[9] = biological target: T3, Adrenergic receptor alpha-1 (Rattus norvegicus); test: pKb value using (-)-norepinephrine as agonist for Alpha-1 adrenergic receptor

Log Ki [1]	pKb [2]	Log Ki [3]	Ratio [4]	pD2 [5]	Ratio [7]	pD2 [8]	pKb [9]	Structure (SMILES)	pD2 [6]
-5.12	6.87	-6.8	47.9	5.99				CC(Oc1ccccc1Cc1ccccc1)C1=NCCN1 (centres undefined)	
-6.09		-6.45	2.3	6.37	29.5			c1ccc(-c2ccccc2NCC2=NCCN2)cc1	7.84
-4.9		-7	126	6.73	42.7			CC(Nc1ccccc1-c1ccccc1)C1=NCCN1 (centres undefined)	8.36
-6.57		-6.92	2.2	4.53	135	6.66		CC(Oc1cccc(-c2ccccc2)c1)C1=NCCN1 (centres undefined)	
-7.48	6.38	-7.14	0.46	4.89				c1ccc(NCC2=NCCN2)cc1 [PHENAMAZOLINE]	
-6.74	5.81	-7.5	5.8		0.78		5.92	CC(Oc1ccc(-c2ccccc2)cc1)C1=NCCN1 (centres undefined)	
		-7.1		6.68				c1ccc(-c2ccccc2OCC2=NCCN2)cc1	8.46
-6.7	7.14	-6.52	0.66	5.27				c1ccc(Cc2ccccc2OCC2=NCCN2)cc1	

Structure (SMILES)	Log Ki [1]	pKb [2]	Log Ki [3]	Ratio [4]	pD2 [5]	Ratio [7]	pD2 [8]	pKb [9]	pD2 [6]
CC(Oc1ccccc1-c1ccccc1)C1=NCCN1 (centres undefined) [BIPHENYLINE]			-7.91		7.2				8.52
C[C@@H](Oc1ccccc1-c1ccccc1)C1=NCCN1			-7		6.23				7.4
c1ccc(OCC2=NCCN2)cc1		6.71	-7.28		5.26				
C[C@H](Oc1ccccc1-c1ccccc1)C1=NCCN1			-7.5		7.51				8.55
CC(Oc1ccccc1)C1=NCCN1 (centres undefined)	-5.57	7.29	-7.01	27.5	5.2				

Reference: ChEMBL document CHEMBL1135400, “Alpha2-adrenoreceptors profile modulation and high antinociceptive activity of (S)-(-)-2-[1-(biphenyl-2-yloxy)ethyl]-4,5-dihydro-1H-imidazole” (J Med Chem, 2002)
